Measurements taken from ChEMBL document CHEMBL4052805, “Discovery of novel 4(1H)-quinolone derivatives as potential antiproliferative and apoptosis inducing agents” (Bioorg Med Chem Lett, 2017).
Counter-ions that a name gives are not always drawn. Activity calls are given as the source filed them. The calls are words filed in the database; no cut-off is given here.

Assays:
[1] = system: PC-3; experiment: Cytotoxicity against human PC3 cells assessed as reduction in cell viability after 24 hrs by MTT assay; details: PC-3, 24 h
[2] = system: HEp-2; experiment: Cytotoxicity against human Hep2 cells assessed as reduction in cell viability after 24 hrs by MTT assay; details: HEp-2, 24 h
[3] = system: MCF7; experiment: Cytotoxicity against human MCF7 cells assessed as reduction in cell viability after 24 hrs by MTT assay; details: MCF7, 24 h
[4] = system: HCT-8; experiment: Cytotoxicity against human HCT8 cells assessed as reduction in cell viability after 24 hrs by MTT assay; details: HCT-8, 24 h
[5] = system: HeLa; experiment: Cytotoxicity against human HeLa cells assessed as reduction in cell viability after 24 hrs by MTT assay
[6] = system: HepG2; experiment: Cytotoxicity against human HepG2 cells assessed as reduction in cell viability after 24 hrs by MTT assay; details: HepG2, 24 h
[7] = system: BGC-823; experiment: Cytotoxicity against human BGC823 cells assessed as reduction in cell viability after 24 hrs by MTT assay; details: BGC-823, 24 h
[8] = system: HepG2; experiment: Induction of apoptosis in human HepG2 cells assessed as viable cells at 10 ug/ml after 24 hrs by annexin V-FITC/propidium iodide staining based flow cytometry (reference value: 89.59%); format: functional; details: HepG2, 24 h, read-out: Activity
[9] = system: HepG2; experiment: Anticlonogenic activity against human HepG2 cells at 10 uM treated for 24 hrs measured after 6 days by crystal violet staining based assay; format: functional, cell-based
[10] = system: HepG2; experiment: Antiproliferative activity against human HepG2 cells up to 100 uM by CCK-8 assay; format: functional, cell-based; details: TDE = time-dependent effect
Summary of the method: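 HepG2 cells were seeded and left 24 h, then treated with a range of compound concentrations for 24 h. Viability was read by CCK-8 assay.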

[11] = system: HepG2; experiment: Induction of apoptosis in human HepG2 cells assessed as early apoptotic cells at 10 ug/ml after 24 hrs by annexin V-FITC/propidium iodide staining based flow cytometry (reference value: 6.56%); format: functional
[12] = system: HepG2; experiment: Induction of apoptosis in human HepG2 cells assessed as late apoptotic cells at 10 ug/ml after 24 hrs by annexin V-FITC/propidium iodide staining based flow cytometry (reference value: 3.50%); format: functional
[13] = system: HepG2; experiment: Induction of apoptosis in human HepG2 cells assessed as necrotic cells at 10 ug/ml after 24 hrs by annexin V-FITC/propidium iodide staining based flow cytometry (reference value: 0.36%); format: functional
[14] = system: HepG2; experiment: Induction of apoptosis in human HepG2 cells assessed as viable cells at 20 ug/ml after 24 hrs by annexin V-FITC/propidium iodide staining based flow cytometry (reference value: 89.59%); format: functional; details: HepG2, 24 h, read-out: Activity
[15] = system: HepG2; experiment: Induction of apoptosis in human HepG2 cells assessed as early apoptotic cells at 20 ug/ml after 24 hrs by annexin V-FITC/propidium iodide staining based flow cytometry (reference value: 6.56%); format: functional
[16] = system: HepG2; experiment: Induction of apoptosis in human HepG2 cells assessed as late apoptotic cells at 20 ug/ml after 24 hrs by annexin V-FITC/propidium iodide staining based flow cytometry (reference value: 3.50%); format: functional
[17] = system: HepG2; experiment: Induction of apoptosis in human HepG2 cells assessed as necrotic cells at 20 ug/ml after 24 hrs by annexin V-FITC/propidium iodide staining based flow cytometry (reference value: 0.36%); format: functional
[18] = system: HepG2; experiment: Induction of apoptosis in human HepG2 cells after 24 hrs by annexin V-FITC/propidium iodide staining based flow cytometry; format: functional, cell-based
[19] = system: HepG2; experiment: Induction of apoptosis in human HepG2 cells assessed as increase in Bak protein expression at 10 to 20 ug/ml after 24 hrs by Western blot analysis; format: functional, cell-based
[20] = system: HepG2; experiment: Induction of DNA damage in human HepG2 cells assessed as increase in PARP level after 24 hrs by Western blot analysis; format: functional, cell-based
[21] = system: HepG2; experiment: Induction of DNA damage in human HepG2 cells assessed as increase in caspase-3 level after 24 hrs by Western blot analysis; format: functional, cell-based
[22] = system: HepG2; experiment: Cell cycle arrest in human HepG2 cells assessed as accumulation at G2/M phase after 24 hrs by propidium iodide staining based flow cytometry; format: functional
[23] = molecular target: Cellular tumor antigen p53 (Homo sapiens) (UniProt P04637); experiment: Activation of p53 (unknown origin) transfected in human HepG2 cells at 4 uM after 24 hrs by dual-luciferase assay relative to control; format: cell-based
Summary of the method: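 HepG2 cells transfected with the pathway reporter for 24 h, then exposed to 4 μM compound for a further 24 h; reporter activity read by dual-luciferase assay.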

[24] = system: HepG2; experiment: Increase in p53 expression in human HepG2 cells at 10 to 20 ug/ml after 24 hrs by Western blot analysis; format: functional, cell-based
[25] = molecular target: Cellular tumor antigen p53 (Homo sapiens) (UniProt P04637); experiment: Activation of p53 in human HepG2 cells assessed as increase in p21 expression at 10 to 20 ug/ml after 24 hrs by Western blot analysis; format: cell-based
[26] = system: HepG2; experiment: Downregulation of cyclin B1 expression in human HepG2 cells after 24 hrs by Western blot analysis; format: functional, cell-based
[27] = system: HepG2; experiment: Downregulation of CDK1 expression in human HepG2 cells after 24 hrs by Western blot analysis; format: functional, cell-based

Chain of Cellular tumor antigen p53 (Homo sapiens) (P04637 whole entry, looked up): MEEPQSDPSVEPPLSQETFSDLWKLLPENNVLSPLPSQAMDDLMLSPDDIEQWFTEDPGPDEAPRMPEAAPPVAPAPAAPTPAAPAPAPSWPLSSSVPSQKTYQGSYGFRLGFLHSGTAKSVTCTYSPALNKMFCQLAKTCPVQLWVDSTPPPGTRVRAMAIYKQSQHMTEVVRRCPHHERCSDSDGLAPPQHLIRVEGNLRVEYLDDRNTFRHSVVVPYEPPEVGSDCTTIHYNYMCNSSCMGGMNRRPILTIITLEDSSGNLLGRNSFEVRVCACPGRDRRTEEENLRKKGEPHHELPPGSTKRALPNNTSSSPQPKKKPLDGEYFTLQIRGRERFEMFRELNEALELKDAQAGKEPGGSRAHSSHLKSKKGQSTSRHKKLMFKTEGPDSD

| Structure (SMILES) | IC50 [1] [µM] | IC50 [2] [µM] | IC50 [3] [µM] | IC50 [4] [µM] | IC50 [5] [µM] | IC50 [6] [µM] | IC50 [7] [µM] | other results |
| --- | --- | --- | --- | --- | --- | --- | --- | --- |
| NCCCNC(=O)c1cn(Cc2ccccc2)c2cc(Cl)ccc2c1=O | 9.12 | 8.31 | 5.02 | 14.5 | 4.54 | 5.42 | 6.71 |  |
| C=CCn1cc(C(=O)NCCCN)c(=O)c2ccc(Cl)cc21 | 13.2 | 36.5 | 31.6 | 34.7 | 22.4 | 17 | 20 |  |
| Oc1ccnc2cc(Cl)ccc12 | > 50 | > 50 | > 50 | > 50 | > 50 | > 50 | > 50 |  |
| Cl.NCCCNC(=O)c1cn(CCCc2ccccc2)c2cc(Cl)ccc2c1=O | 6.92 | 3.24 | 3.12 | 6.03 | 2.31 | < 1 | 3.2 | viability at 10 µg/mL [8]: 88.5%; Activity [9]: Active; Activity [10]: Tde; Activity [11]: 7.01%; Activity [12]: 3.71%; Activity [13]: 0.75%; viability at 20 µg/mL [14]: 66.3%; Activity [15]: 10.72%; Activity [16]: 18.44%; Activity [17]: 4.5%; Activity [18]: Dose-dependent effect; Activity [19]: Active; Activity [20]: Dose-dependent effect; Activity [21]: Dose-dependent effect; Activity [22]: Dose-dependent effect; fold change (FC) [23]: 1.5; Activity [24]: Active; Activity [25]: Active; Activity [26]: Dose-dependent effect; Activity [27]: Dose-dependent effect |
| CCn1cc(C(=O)NCCCN)c(=O)c2ccc(Cl)cc21 | 12.6 | 28.2 | 35.5 | 31.6 | 20 | 13.8 | 30.2 |  |
| CCCCn1cc(C(=O)NCCCN)c(=O)c2ccc(Cl)cc21 | 12 | 21.7 | 12.6 | 22.3 | 15 | 5.23 | 16.6 |  |
| COc1cccc2c1C(=O)c1c(O)c3c(c(O)c1C2=O)C[C@@](O)(C(=O)CO)C[C@@H]3O[C@H]1C[C@H](N)[C@H](O)[C@H](C)O1 [DOXORUBICIN HYDROCHLORIDE] | < 1 | < 1 | < 1 | < 1 | < 1 | < 1 | < 1 |  |
